Test system: Liver microsome
Experiment: Retention time in Sprague-Dawley rat liver microsomes treated with 100 uM cinobufagin at 37 degC after 30 mins by UFLC-DAD-ESI-MS analysis
Assay type: ADME
Conditions: 0.5 h
Method in brief: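 Male Sprague-Dawley rat microsomes (0.3 mg/ml) were incubated with CB (100 µM) at 37°C for 30 min, with and without NADPH-generating system. Separation was on an ODS column at 40°C using an acetonitrile/0.5% formic acid water gradient at 0.4 ml/min, with DAD detection at 294 nm plus ESI-MS.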

**Q.** How did the Retention_time turn out when `C[C@]12CC[C@@H](O)C[C@H]1CC[C@@H]1[C@@H]2CC[C@]2(C)[C@@H](c3ccc(=O)oc3)[C@@H](O)[C@H]3O[C@]132` was run?
**A.** Its Retention_time is 8.32 min.

**Q.** How did the Retention_time turn out when `CC(=O)O[C@H]1[C@H]2O[C@]23[C@@H]2CC[C@@H]4C[C@H](O)CC[C@]4(C)[C@H]2CC[C@]3(C)[C@H]1c1ccc(=O)oc1` was run?
**A.** The Retention_time was 10.59 min.

**Q.** `C[C@]12CC[C@H](O)C[C@H]1CC[C@@H]1[C@@H]2CC[C@]2(C)[C@@H](c3ccc(=O)oc3)[C@@H](O)[C@H]3O[C@]132` [DESACETYLCINOBUFAGIN] was tested. Which Retention_time did it give?
**A.** The Retention_time was 6.95 min.

Source: ChEMBL document CHEMBL3526081 (Drug Metab Dispos, 2011)
